From PubChem BioAssay
Tb MetRS inh = T. brucei MetRS inhibitors, primary screen, biochemical, luminescence; methionyl-tRNA synthetase (Trypanosoma brucei brucei); hit rate 0.4% among 360,000; inhibition, % at 11.9 µM; AID 624268, 2012; purified T. brucei MetRS, ATP depletion, Kinase-Glo luminescence;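 active = inhibition above a per-plate cutoff of the control wells' mean inhibition plus 3 SD, cut at about 5.5% in these data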
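Material: T. brucei methionyl-tRNA synthetase, purified; reagent: substrates ATP, L-methionine and bulk Escherichia coli tRNA; dosing: 11.9 µM single point; timing: 15 min plus 2 h at 25 °C; detection: luminescence of leftover ATP; evaluation: % inhibition; control set: DMSO-only wells as low control; replicates: singlicate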
sPLA2-III inh = human group III sPLA2 inhibitors, primary screen, biochemical, QFRET, BODIPY PC-A2 liposome substrate. QFRET BODIPY PC-A2 liposome hydrolysis, fluorescence. AID 743126, 2013. hit rate 0.56% among 370,000. inhibition, % at 12.2 µM;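 active = inhibition above mean plus 3 SD of compounds lying within the high and low control bounds, cut at about 19% in these data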
PLCg1 inh = PLC-gamma1 enzyme inhibitors, primary screen, biochemical, fluorescence, purified enzyme; fluorogenic substrate; inhibition, % at 12.2 µM; hit rate 0.84% among 370,000; AID 720700, 2013
PLC-beta3 inh = human PLC-beta3 inhibitors, primary screen, biochemical, fluorescence | 1-phosphatidylinositol 4,5-bisphosphate phosphodiesterase beta-3 (Homo sapiens), Q01970 | Purified PLC-beta3, fluorogenic substrate | inhibition, % at 12.2 µM | hit rate 0.18% among 370,000; in the data active = inhibition above about 11%
Target sequence (Q01970 whole entry, looked up): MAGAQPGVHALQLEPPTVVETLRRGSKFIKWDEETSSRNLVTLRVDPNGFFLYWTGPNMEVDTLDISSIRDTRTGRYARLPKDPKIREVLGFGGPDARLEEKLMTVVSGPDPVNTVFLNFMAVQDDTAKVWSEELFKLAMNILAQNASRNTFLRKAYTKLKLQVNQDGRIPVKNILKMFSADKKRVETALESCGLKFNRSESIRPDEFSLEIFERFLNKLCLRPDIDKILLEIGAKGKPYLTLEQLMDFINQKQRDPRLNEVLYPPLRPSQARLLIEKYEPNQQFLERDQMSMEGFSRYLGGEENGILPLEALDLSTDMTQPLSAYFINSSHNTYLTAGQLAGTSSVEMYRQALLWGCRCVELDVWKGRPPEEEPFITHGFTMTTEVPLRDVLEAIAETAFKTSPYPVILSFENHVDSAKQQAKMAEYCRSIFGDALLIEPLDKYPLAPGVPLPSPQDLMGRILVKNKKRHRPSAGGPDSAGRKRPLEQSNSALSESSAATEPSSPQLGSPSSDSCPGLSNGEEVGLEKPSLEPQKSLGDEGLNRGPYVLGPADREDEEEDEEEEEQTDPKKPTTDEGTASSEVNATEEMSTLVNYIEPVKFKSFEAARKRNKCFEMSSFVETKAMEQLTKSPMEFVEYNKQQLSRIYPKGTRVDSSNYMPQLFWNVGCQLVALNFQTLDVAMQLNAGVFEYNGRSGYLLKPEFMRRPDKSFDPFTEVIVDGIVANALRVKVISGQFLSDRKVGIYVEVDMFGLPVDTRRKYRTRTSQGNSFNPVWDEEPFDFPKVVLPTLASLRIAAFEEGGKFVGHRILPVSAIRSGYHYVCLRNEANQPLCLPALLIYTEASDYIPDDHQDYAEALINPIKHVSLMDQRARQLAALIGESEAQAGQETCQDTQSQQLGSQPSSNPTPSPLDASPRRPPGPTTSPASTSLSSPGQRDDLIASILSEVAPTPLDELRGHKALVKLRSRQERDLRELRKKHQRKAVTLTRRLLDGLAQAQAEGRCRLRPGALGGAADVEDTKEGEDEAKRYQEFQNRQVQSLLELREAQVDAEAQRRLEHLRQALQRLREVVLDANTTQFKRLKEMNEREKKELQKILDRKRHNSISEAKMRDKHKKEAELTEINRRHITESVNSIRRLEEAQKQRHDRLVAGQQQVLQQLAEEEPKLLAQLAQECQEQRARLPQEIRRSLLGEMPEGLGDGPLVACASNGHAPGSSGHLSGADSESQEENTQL
PLCg1 ctr = PLC-gamma1 enzyme inhibitors, counter-screen for PLC-beta3 inhibitor project, biochemical, fluorescence | shares compounds with PLCg1 inh | purified PLC-gamma1, fluorogenic substrate | inhibition, % at 12.3 µM | hit rate 3.1% among 3,300
PLCb3 confirm = PLC-beta3 inhibitor confirmation, biochemical, fluorescence, purified enzyme | inhibition, % at 12.3 µM | shares compounds with PLCg1 inh | hit rate 1% among 3,300 | AID 743261, 2014 | fluorogenic substrate fluorescence; in the data active = inhibition above about 11%
Each line names hits and unclear results; the compound was inactive in the other large screens (follow-up assays come after a bar, where shown). Shown are actives, neighbours in structure and some others; about 1.9% of the full set was active somewhere. Rule as the data show it, unless noted: active = inhibition above about 9.5%; inactive = the rest.

C#CNC(=O)C1(CC=C)CCNCC1	PLC-beta3 inh 12 | PLCg1 ctr inactive | PLCb3 confirm inactive
CCC[C@H]1[C@@H](OC(=O)NCCc2c[nH]c3ccccc23)CC[C@@]23CCCN2C(=O)CCC[C@@H]13	none (no result: Tb MetRS inh)
CC(C)N(Cc1ccccc1)C(=O)CN1C(=O)NC2(CCCC2)C1=O	PLCg1 inh 10.3 | PLCg1 ctr inactive | PLCb3 confirm inactive
Cc1ccc(NC(=O)CSc2n[nH]c(-c3ccco3)n2)c(C)c1	PLCg1 inh 10.4 | PLCg1 ctr inactive | PLCb3 confirm inactive
CC(=O)c1cccc(NC(=O)C2C3C=CC(C3=C(c3ccccc3)c3ccccc3)C2C(=O)O)c1 (stereo not given)	PLCg1 inh 10.2 | PLCg1 ctr inactive | PLCb3 confirm inactive
O=C(O)c1ccccc1-c1nc2ccccc2c(=O)[nH]1	PLCg1 inh 9.9 | PLCg1 ctr inactive | PLCb3 confirm inactive
O=C(NNC(=S)Nc1ccccc1)c1ccccc1[N+](=O)[O-]	none
CCCC1(CCC)NC(=O)N(CC(=O)Nc2ccc(Cl)c(S(=O)(=O)N3CCOCC3)c2)C1=O	PLCg1 inh 11 | PLCg1 ctr inactive | PLCb3 confirm inactive
C[C@@H]1CC=C[C@@H]2[C@H]1C(=O)N(Cc1ccccc1)[C@H]2c1cccc(Br)c1	PLCg1 inh 12 | PLCg1 ctr inactive | PLCb3 confirm inactive
CCn1c(C)cc2c(c1=O)C(c1ccncc1)C(C#N)=C(N)O2 (stereo not given)	none
O=C(Nc1ccc(Cl)c(Cl)c1)Nc1ccc(Br)cc1F	PLC-beta3 inh 11.9 | PLCg1 ctr inactive | PLCb3 confirm inactive
O=C(O)CC1=C(c2ccc(F)cc2)CCC1=O	PLC-beta3 inh 13.6 | PLCg1 ctr inactive | PLCb3 confirm inactive
COc1ccc(CNS(=O)(=O)c2ccc(S(=O)(=O)N3CCCCC3)cc2)cc1	PLCg1 inh 11 | PLCg1 ctr inactive | PLCb3 confirm inactive
CCOC(=O)CC1(Cc2ccccc2)Oc2ccccc2O1	none (no result: Tb MetRS inh)
CCOc1ccc(-c2cc(N)n(S(=O)(=O)c3ccc(OC)c(OC)c3)n2)cc1	PLC-beta3 inh 11 | PLCg1 ctr inactive | PLCb3 confirm inactive
COC(=O)[C@]12C[C@H](CC(=O)N3CCC(c4ccccc4)CC3)C(=O)N(CCc3ccc(OC)c(OC)c3)C1=C[C@H](C(C)(C)C)O[C@@H]2C	none (no result: Tb MetRS inh)
CN1CCCCC(NC(=O)CCl)C1=O (stereo not given)	none (no result: Tb MetRS inh)
CNC[C@@H]1OCc2ccccc2-c2c(n(C)c3ccccc23)C(=O)N([C@@H](C)CO)C[C@@H]1C	none (no result: Tb MetRS inh)
CCCCNC(=O)O[C@H]1CC[C@@]23CCCN2C(=O)CCC[C@H]3[C@H]1C	none (no result: Tb MetRS inh)
CCC(NC(=O)NC1CCCCC1)c1ccccc1 (stereo not given)	PLCg1 inh 9.5, PLC-beta3 inh 11.7 | PLCg1 ctr inactive | PLCb3 confirm inactive
Cc1cccn2cc(CNC(=O)c3ccco3)nc12	PLC-beta3 inh 11.1 | PLCg1 ctr inactive | PLCb3 confirm inactive
Cc1cc(=O)[nH]c(N2CCCC2)n1	PLCg1 inh 12 | PLCg1 ctr inactive | PLCb3 confirm inactive
COc1ccc(CNC(=O)C2(c3ccc(Cl)cc3)CC2)cc1	PLCg1 inh 14.0 | PLCg1 ctr inactive | PLCb3 confirm inactive
CC(OC(=O)c1ccc2c(c1)OCO2)C(=O)NC1CCCCC1 (stereo not given)	PLCg1 inh 11 | PLCg1 ctr inactive | PLCb3 confirm inactive
CCNC(=O)C/C(C)=N/NC(=O)C1CCCCC1	PLCg1 inh 10.6 | PLCg1 ctr inactive | PLCb3 confirm inactive
CCOC(=O)N1CCN(C(=O)C[C@H]2C[C@@]3(C(=O)OC)C(=C[C@H](C4CCCC4)O[C@@H]3C)N(Cc3ccc(Cl)cc3Cl)C2=O)CC1	none (no result: Tb MetRS inh)
CN1CCN(NC(=O)c2ccc(Cl)s2)CC1	PLCg1 inh 9.8 | PLCg1 ctr inactive | PLCb3 confirm inactive
CC(=O)NC1c2ccccc2C(=O)N1Cc1ccccc1 (stereo not given)	PLCg1 inh 10.5 | PLCg1 ctr inactive | PLCb3 confirm inactive
